Assay results reported in ChEMBL document CHEMBL4371003, “Discovery of Novel Dual Mechanism of Action Src Signaling and Tubulin Polymerization Inhibitors (KX2-391 and KX2-361)” (J Med Chem, 2018).
Values belong to the compound of their own block, whether it stands above or below them.

Key:
[1] = test system: HT-29; assay: Antiproliferative activity against human HT-29 cells in presence of 1.5% FCS by BrdU incorporation assay; type: functional, cell-based
[2] = Oral bioavailability in mouse; type: ADME, organism-based; settings: in vivo
[3] = test system: KM12; assay: Antitumor activity against human KM12 cells; type: functional, cell-based
[4] = test system: NCI-H460; assay: Antitumor activity against human NCI-H460 cells; type: functional, cell-based
[5] = test system: A549; assay: Antitumor activity against human A549 cells; type: functional, cell-based
[6] = test system: HT-29; assay: Antiproliferative activity against human HT-29 cells in presence of 0.5% FCS; type: functional, cell-based
[7] = organism: Homo sapiens; assay: Inhibition of SRC 527F mutant (unknown origin) expressed in mouse SYF cells assessed as inhibition of cell growth in presence of 10% FCS; type: cell-based
[8] = organism: Homo sapiens; assay: Inhibition of SRC 527F mutant (unknown origin) expressed in mouse SYF cells assessed as inhibition of cell growth in presence of 2% FCS; type: cell-based
[9] = molecular target: T1, Proto-oncogene tyrosine-protein kinase Src (Homo sapiens, UniProt P12931); assay: Inhibition of human c-SRC expressed in mouse NIH/3T3 cells assessed as reduction in cell growth; type: cell-based
[10] = test system: HT-29; assay: Antiproliferative activity against human HT-29 cells; type: functional
[11] = molecular target: Bcr/Abl fusion protein (Homo sapiens, UniProt P00519); assay: Inhibition of BCR/ABL (unknown origin); type: protein assay
[12] = test system: SK-OV-3; assay: Antiproliferative activity against human SKOV3 cells; type: functional
[13] = Antiproliferative activity against human PC3MM2 cells; type: functional
[14] = test system: L3.6pl; assay: Antiproliferative activity against human L3.6PL cells; type: functional
[15] = test system: MDA-MB-231; assay: Antiproliferative activity against human MDA-MB-231 cells; type: functional
[16] = test system: A549; assay: Antiproliferative activity against human A549 cells; type: functional
[17] = test system: Huh-7; assay: Antiproliferative activity against human HuH7 cells; type: functional
[18] = test system: 769-P; assay: Antiproliferative activity against human 769-P cells; type: functional
[19] = test system: K562; assay: Antiproliferative activity against human K562 cells; type: functional
[20] = test system: K-562R; assay: Antiproliferative activity against human K562R cells; type: functional
[21] = test system: MOLT-4; assay: Antiproliferative activity against human MOLT4 cells; type: functional
[22] = test system: CCRF-HSB-2; assay: Antiproliferative activity against human CCRF-HSB2 cells; type: functional
[23] = test system: Jurkat; assay: Antiproliferative activity against human Jurkat cells; type: functional
[24] = test system: KG-1; assay: Antiproliferative activity against human KG1 cells; type: functional
[25] = test system: RPMI-8226; assay: Antiproliferative activity against human RPMI8226 cells; type: functional
[26] = test system: RL; assay: Antiproliferative activity against human RL cells; type: functional
[27] = test system: NCI-H460; assay: Antiproliferative activity against human H460 cells; type: functional
[28] = test system: NCI-H226; assay: Antiproliferative activity against human NCI-H226 cells; type: functional
[29] = test system: HCT-116; assay: Antiproliferative activity against human HCT116 cells; type: functional
[30] = test system: SW-620; assay: Antiproliferative activity against human SW620 cells; type: functional
[31] = Ratio of AUC in brain to plasma of mouse at 10 mg/kg, po; type: ADME, organism-based; settings: brain and plasma, read-out: Ratio AUC
[32] = Drug uptake in mouse brain at 10 mg/kg, po relative to peripheral drug level; type: ADME, organism-based
Procedure, shortened: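 Mice dosed orally at 10 mg/kg; brain and plasma exposure measured as AUC and expressed as brain-to-plasma AUC ratio.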

[33] = molecular target: T1, Proto-oncogene tyrosine-protein kinase Src; assay: Inhibition of Src (unknown origin)
[34] = test system: MES-SA/Dx5; assay: Antiproliferative activity against human MES-SA/Dx5 cells; type: functional
[35] = test system: NCI/ADR-RES; assay: Antiproliferative activity against human NCI/ADR-RES cells; type: functional
[36] = Antiproliferative activity against human PC3MLN4 cells; type: functional
[37] = Half life in po dosed mouse; type: ADME, organism-based; settings: in vivo
[38] = Half life in rat; type: ADME; settings: in vivo
[39] = Half life in dog; type: ADME, Canis lupus familiaris; settings: in vivo
[40] = Drug absorption in po dosed rat; type: ADME, organism-based; settings: in vivo, read-out: Drug absorption
[41] = Drug absorption in po dosed dog; type: ADME, organism-based, Canis lupus familiaris; settings: in vivo, read-out: Drug absorption
[42] = Ratio of AUC in tumor to plasma of mouse xenografted with human HT-29 cells at 5 mg/kg, po; type: ADME, organism-based; settings: tumor and plasma, read-out: Ratio AUC
[43] = Cmax in solid tumor patient at 40 mg, po during phase 1 clinical trial; type: ADME, organism-based; set-up: dose 40 mg, route oral; settings: human, in vivo
Procedure, shortened: (§1)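 Phase 1 trial in late-stage solid tumor patients: continuous twice-daily oral dosing, first in 4-week cycles of 3 weeks on and 1 week off, later without the off week. Plasma PK (Cmax, Tmax, half-life, Vz/F) recorded at each dose level; Cmax given in ng/ml and nM.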

[44] = Tmax in solid tumor patient at 40 mg, po during phase 1 clinical trial; type: ADME, organism-based; settings: human, in vivo
[45] = Half life in solid tumor patient at 40 mg, po during phase 1 clinical trial; type: ADME, organism-based; settings: human, in vivo
[46] = Apparent volume of distribution in solid tumor patient at 40 mg, po during phase 1 clinical trial; type: ADME, organism-based; settings: human, in vivo, read-out: Vz/F; procedure, shortened: as §1
[47] = Cmax in solid tumor patient at 80 mg, po BID during phase 1 clinical trial; type: ADME, organism-based; set-up: dose 80 mg, route oral; settings: human, in vivo; procedure, shortened: as §1
[48] = Cmax in solid tumor patient at 50 mg, po BID measured during first monthly cycle during phase 1 clinical trial; type: ADME, organism-based; set-up: dose 50 mg, route oral; settings: human, in vivo; procedure, shortened: as §1
[49] = Cmax in CRPC patient at 40 mg, po BID during phase 2 trial by LC-MS analysis; type: ADME, organism-based; set-up: dose 40 mg, route oral; settings: human, in vivo
[50] = Cmax in AML patient at 120 mg, po qd; type: ADME, organism-based; set-up: dose 120 mg, route oral; settings: human, in vivo
Procedure, shortened: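 Phase 1b study in elderly advanced AML patients with repeated once-daily oral dosing; plasma and bone-marrow drug concentrations measured.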

[51] = Half life in AML patient at 120 mg, po qd; type: ADME, organism-based; settings: human, in vivo
[52] = molecular target: Tyrosine-protein kinase Lyn (Homo sapiens, UniProt P07948); assay: Inhibition of LYN (unknown origin)
[53] = molecular target: BCR/ABL1 (Mus musculus) (UniProt P00520+Q6PAJ1); settings: Homo sapiens
[54] = test system: Bcr/Abl fusion protein (Homo sapiens), P00519+P11274 [E255K]
[55] = test system: Bcr/Abl fusion protein (Homo sapiens), P00519+P11274 [T315I]; settings: Mus musculus
[56] = molecular target: T1, Proto-oncogene tyrosine-protein kinase Src; assay: Inhibition of human recombinant pp60c-src expressed in baculovirus infected Sf9 insect cells using poly(Glu,Tyr) 4:1 as substrate after 15 mins
[57] = Inhibition of human c-SRC expressed in mouse NIH/3T3 cells assessed as reduction in BrdU incorporation after 24 hrs by ELISA

T1 sequence (P12931 2-536 limits assumed): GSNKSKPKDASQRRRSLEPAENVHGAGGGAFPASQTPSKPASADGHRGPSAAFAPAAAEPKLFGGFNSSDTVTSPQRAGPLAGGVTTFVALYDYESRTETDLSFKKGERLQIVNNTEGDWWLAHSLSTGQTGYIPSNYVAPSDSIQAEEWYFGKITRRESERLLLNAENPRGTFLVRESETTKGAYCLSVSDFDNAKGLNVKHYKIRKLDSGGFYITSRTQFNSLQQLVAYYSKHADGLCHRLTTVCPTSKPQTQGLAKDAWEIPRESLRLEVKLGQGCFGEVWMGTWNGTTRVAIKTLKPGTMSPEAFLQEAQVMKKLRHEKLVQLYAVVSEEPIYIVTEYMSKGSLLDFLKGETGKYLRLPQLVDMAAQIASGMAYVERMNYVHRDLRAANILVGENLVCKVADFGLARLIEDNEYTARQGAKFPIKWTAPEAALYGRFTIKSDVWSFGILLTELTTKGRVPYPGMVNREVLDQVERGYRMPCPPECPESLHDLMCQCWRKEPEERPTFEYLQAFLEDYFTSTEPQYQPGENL
Chain of BCR/ABL1 (Mus musculus) (P00520 whole entry, looked up, the tested form may be a part): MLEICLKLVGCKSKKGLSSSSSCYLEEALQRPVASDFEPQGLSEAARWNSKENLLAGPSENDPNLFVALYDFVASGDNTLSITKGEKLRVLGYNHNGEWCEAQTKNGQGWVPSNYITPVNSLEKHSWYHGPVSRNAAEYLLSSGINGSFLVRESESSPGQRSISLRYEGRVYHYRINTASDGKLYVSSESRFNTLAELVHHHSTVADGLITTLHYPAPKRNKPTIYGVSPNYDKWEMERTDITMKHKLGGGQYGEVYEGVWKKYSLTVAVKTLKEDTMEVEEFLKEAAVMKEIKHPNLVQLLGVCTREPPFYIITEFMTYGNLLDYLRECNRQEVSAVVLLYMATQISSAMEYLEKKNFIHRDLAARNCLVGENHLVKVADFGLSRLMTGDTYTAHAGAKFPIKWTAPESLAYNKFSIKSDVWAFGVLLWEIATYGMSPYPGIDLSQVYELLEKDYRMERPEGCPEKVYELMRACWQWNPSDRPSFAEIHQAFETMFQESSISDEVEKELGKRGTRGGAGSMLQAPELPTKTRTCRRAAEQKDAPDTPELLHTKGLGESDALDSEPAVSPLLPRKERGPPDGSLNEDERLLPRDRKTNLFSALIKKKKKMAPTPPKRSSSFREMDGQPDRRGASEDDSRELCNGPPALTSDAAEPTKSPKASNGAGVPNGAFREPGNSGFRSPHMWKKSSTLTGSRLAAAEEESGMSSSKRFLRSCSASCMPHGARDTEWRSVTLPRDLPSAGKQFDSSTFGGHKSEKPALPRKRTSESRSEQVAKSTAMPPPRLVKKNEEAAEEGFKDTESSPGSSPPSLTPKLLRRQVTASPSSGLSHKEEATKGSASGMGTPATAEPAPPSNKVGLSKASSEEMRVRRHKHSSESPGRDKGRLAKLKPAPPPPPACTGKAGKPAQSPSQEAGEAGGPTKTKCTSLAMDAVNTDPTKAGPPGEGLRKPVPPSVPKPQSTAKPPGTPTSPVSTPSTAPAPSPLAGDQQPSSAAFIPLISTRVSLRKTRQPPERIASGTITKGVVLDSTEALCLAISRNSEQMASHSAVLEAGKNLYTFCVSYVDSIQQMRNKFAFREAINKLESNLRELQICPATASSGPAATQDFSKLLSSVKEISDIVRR
Chain of BCR/ABL1 (Mus musculus) (Q6PAJ1 whole entry, looked up, the tested form may be a part): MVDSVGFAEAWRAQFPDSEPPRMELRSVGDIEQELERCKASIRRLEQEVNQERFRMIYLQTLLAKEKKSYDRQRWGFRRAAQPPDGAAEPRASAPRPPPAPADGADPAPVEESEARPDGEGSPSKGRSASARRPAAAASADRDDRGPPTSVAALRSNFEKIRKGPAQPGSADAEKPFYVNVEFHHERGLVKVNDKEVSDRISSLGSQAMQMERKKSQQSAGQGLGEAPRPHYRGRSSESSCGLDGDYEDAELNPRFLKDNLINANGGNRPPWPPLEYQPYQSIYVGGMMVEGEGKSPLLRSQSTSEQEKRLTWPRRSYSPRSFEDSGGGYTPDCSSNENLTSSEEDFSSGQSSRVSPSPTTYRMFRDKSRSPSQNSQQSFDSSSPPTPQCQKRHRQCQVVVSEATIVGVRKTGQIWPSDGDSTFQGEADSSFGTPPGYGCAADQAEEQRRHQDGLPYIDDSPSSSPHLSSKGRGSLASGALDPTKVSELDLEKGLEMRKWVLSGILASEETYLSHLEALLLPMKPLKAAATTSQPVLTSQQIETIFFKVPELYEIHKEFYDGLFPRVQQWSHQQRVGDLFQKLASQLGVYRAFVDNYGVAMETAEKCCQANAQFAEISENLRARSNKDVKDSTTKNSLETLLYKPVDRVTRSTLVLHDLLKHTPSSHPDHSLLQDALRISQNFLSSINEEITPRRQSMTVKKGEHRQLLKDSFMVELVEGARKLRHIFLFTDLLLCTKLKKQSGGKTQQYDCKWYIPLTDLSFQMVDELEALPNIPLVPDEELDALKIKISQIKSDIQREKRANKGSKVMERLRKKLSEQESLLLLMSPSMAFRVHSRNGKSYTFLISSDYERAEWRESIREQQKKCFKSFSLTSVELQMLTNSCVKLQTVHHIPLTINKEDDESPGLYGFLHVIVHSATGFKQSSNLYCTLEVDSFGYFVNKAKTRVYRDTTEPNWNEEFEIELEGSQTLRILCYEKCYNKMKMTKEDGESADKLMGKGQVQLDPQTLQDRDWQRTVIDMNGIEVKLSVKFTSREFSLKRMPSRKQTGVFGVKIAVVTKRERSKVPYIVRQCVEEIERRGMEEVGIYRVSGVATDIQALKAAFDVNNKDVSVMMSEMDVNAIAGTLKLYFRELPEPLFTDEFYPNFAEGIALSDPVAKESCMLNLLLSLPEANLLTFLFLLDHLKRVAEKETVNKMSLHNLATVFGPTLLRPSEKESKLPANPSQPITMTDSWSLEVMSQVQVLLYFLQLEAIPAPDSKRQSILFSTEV
Chain of Tyrosine-protein kinase Lyn (P07948 whole entry): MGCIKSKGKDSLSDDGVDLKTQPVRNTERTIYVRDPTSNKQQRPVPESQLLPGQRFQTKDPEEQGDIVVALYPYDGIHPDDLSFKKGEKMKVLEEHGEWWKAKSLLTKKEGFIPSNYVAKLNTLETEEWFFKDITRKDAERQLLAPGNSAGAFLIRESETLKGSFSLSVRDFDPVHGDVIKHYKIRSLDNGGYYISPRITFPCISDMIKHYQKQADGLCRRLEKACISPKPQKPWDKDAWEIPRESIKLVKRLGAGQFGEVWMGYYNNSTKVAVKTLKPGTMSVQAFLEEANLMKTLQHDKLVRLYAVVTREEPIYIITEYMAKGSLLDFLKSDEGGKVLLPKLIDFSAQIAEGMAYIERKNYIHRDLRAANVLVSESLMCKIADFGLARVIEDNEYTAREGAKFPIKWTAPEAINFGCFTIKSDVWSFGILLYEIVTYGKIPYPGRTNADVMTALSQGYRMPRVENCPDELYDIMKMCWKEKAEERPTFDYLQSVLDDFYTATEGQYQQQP

SMILES: O=C(NCc1cccc(O)c1)c1cc2cc(O)ccc2[nH]1
IC50 [3]: 4200 nM
IC50 [4]: 59000 nM
IC50 [5]: 41000 nM

SMILES: COc1cc2c(Nc3c(Cl)ccc4c3OCO4)ncnc2cc1OCCCN1CCCCC1
IC50 [56]: < 4 nM
GI50 [9]: 87 nM
IC50 [57]: 110 nM

SMILES: O=C(Cc1ccc(-c2ccccc2)cn1)NCc1cccc(F)c1
IC50 [1]: 338 nM
bioavailability [2]: 4%

SMILES: C#CCCCN(CCOc1ccc(-c2ccc(CC(=O)NCc3ccccc3)nc2)cc1)C(=O)c1ccc(C(=O)c2ccccc2)cc1
GI50 [10]: 28 nM
GI50 [36]: 45 nM

The next lines start with results.

IC50 [1]: 111 nM
bioavailability [2]: 64%
SMILES: O=C(Cc1ccc(-c2ccc(OCCN3CCOCC3)cc2)cn1)NCc1cccc(F)c1

IC50 [1]: 23 nM
bioavailability [2]: 49%
IC50 [6]: 5 nM
GI50 [9]: 20 nM
GI50 [10]: 25 nM
IC50 [11]: 100 to 200 nM
GI50 [12]: 10 nM
GI50 [15]: 20 nM
GI50 [16]: 9 nM
GI50 [17]: 9 nM
GI50 [19]: 13 nM
GI50 [20]: 0.64 nM
GI50 [21]: 13 nM
GI50 [22]: 12 nM
GI50 [23]: 10 nM
GI50 [25]: 40 nM
GI90 [27]: 162 nM
GI50 ([27]; Homo sapiens, NCI-H460): 51 nM
GI90 [28]: 490 nM
GI50 ([28]; Homo sapiens, NCI-H226): 98 nM
GI90 [29]: 195 nM
GI50 ([29]; Homo sapiens, HCT-116): 31 nM
GI90 [30]: 903 nM
GI50 ([30]; Homo sapiens, SW-620): 109 nM
Kp [31]: 0.42
Drug uptake [32]: 42%
IC50 [33]: 46000 nM
half-life [37]: 1 h
half-life [38]: 2 h
half-life [39]: 8 h
Fa [40]: 50 to 90%
Fa [41]: 50 to 90%
Kp [42]: 1.52
Cmax [43]: 80 ng/mL
Tmax [44]: 1 h
half-life [45]: 4 h
Vd/F [46]: 681 L
Cmax [47]: 273 ng/mL
Cmax [48]: 231 ng/mL
Cmax [49]: 61 ng/mL
Cmax [50]: 218 ng/mL
half-life [51]: 2.2 h
IC50 [52]: 100 to 200 nM
GI50 [53]: 85 nM
GI50 [54]: 80 nM
GI50 [55]: 35 nM
SMILES: O=C(Cc1ccc(-c2ccc(OCCN3CCOCC3)cc2)cn1)NCc1ccccc1 [TIRBANIBULIN]
GI50 [7]: 123 nM
GI50 [8]: 23 nM
GI50 [13]: 9 nM
GI50 [14]: 25 nM
GI50 [18]: 45 nM
GI50 [24]: 16 nM
GI50 [26]: 19 nM
GI50 [34]: 34 nM
GI50 [35]: 56 nM
GI50 [36]: 40 nM
